Published values of several laboratories.
CA9: Carbonic anhydrase 9 (CA9, Homo sapiens, UniProt Q16790)
PKN1: Serine/threonine-protein kinase N1 (PKN1, Homo sapiens, UniProt Q16512)
MAOB: Amine oxidase [flavin-containing] B (MAOB, Homo sapiens, UniProt P27338)
HRH1: Histamine H1 receptor (HRH1, Homo sapiens, UniProt P35367)
PADI4: Protein-arginine deiminase type-4 (PADI4, Homo sapiens, UniProt Q9UM07)

CCOC(=O)C1CSc2[nH]c(=O)sc2C1c1cn(-c2ccccc2)nc1-c1ccc(Br)cc1 (centres unmarked) — inhibition (CA9; enzyme activity, inhibitor; 1 µM): 61%
N#Cc1cnc(Nc2cc(NC[C@H]3CNCCO3)c(C(F)(F)F)cn2)cn1 — activity vs control (PKN1; enzyme activity, inhibitor; 1 µM): 86%
CCOC(=O)C1CSc2[nH]c(=O)sc2C1c1cn(-c2ccccc2)nc1-c1ccccc1 (centres unmarked) — inhibition (CA9; enzyme activity, inhibitor; 10 nM): 15.6%
O=C(Nc1ccccn1)c1ccccc1 — inhibition (MAOB; enzyme activity, inhibitor; 1 µM, 20 min): 2%
CN1CCC(=C2c3ccccc3CCc3ccccc32)CC1 — kon (HRH1; binding): 1.33e+06 M⁻¹ s⁻¹
CCC(=O)NCC[C@@H]1CCc2cc(O)c3c(c21)CCO3 — Km (Sulfotransferase 1A1 (SULT1A1, Homo sapiens, UniProt P50225); enzyme activity, substrate; pH 7): 19.2 µM
CC(C)(C)n1nnc([C@H](CCCNC(=N)CF)NC(=O)c2ccc(-c3ccccc3)cc2)n1 — kinact/KI (PADI4; enzyme activity, inhibitor): 20.8 M⁻¹ s⁻¹
CCOC(=O)C1CSc2[nH]c(=O)sc2C1c1cn(-c2ccccc2)nc1-c1ccc(Cl)cc1 (centres unmarked) — inhibition (CA9; enzyme activity, inhibitor; 0.1 µM): 36%
CN(C)c1ccc(-c2nc3ncc(Cl)c(N4CCN(CC(=O)Nc5nccs5)CC4)c3[nH]2)cc1 — activity vs control (PKN1; enzyme activity, inhibitor; 1 µM): 32%
COc1cc([N+](=O)[O-])ccc1NC(=O)c1ccccc1O — inhibition (MAOB; enzyme activity, inhibitor; 1 µM, 20 min): 7%
C=CC(=O)Nc1cc(N2CCN(CC)CC2)ccc1Nc1cc(N(C)C(=O)Nc2c(Cl)c(OC)cc(OC)c2Cl)ncn1 — activity vs control (PKN1; enzyme activity, inhibitor; 1 µM): 103%
COc1ccc(NC(=O)c2cc(Cl)ccc2O)cc1OC — inhibition (MAOB; enzyme activity, inhibitor; 1 µM, 20 min): 30%
N=C(CCl)NCCC[C@H](NC(=O)c1ccccc1)c1nn[nH]n1 — kinact/KI (PADI4; enzyme activity, inhibitor): 287 M⁻¹ s⁻¹
CN(C)C/C=C/C(=O)Nc1cc2c(Nc3ccc(F)c(Cl)c3)ncnc2cc1O[C@H]1CCOC1 — activity vs control (PKN1; enzyme activity, inhibitor; 1 µM): 57%
CN(C)CCOC1c2ccccc2C=Cc2ccccc21 — koff (HRH1; binding): 0.00015 s⁻¹
COc1cc([N+](=O)[O-])ccc1NC(=O)c1ccc2c(c1)OCO2 — inhibition (MAOB; enzyme activity, inhibitor; 1 µM, 20 min): 47%
Cc1cc(O)c(-c2ccc(C(C)CN(C)C)cc2)c2c1[nH]c(=O)c1sccc12.O (centres unmarked) — activity vs control (PKN1; enzyme activity, inhibitor; 1 µM): 32%
N#Cc1ccc(NC(=O)c2ccc(Cl)cc2)cc1 — inhibition (MAOB; enzyme activity, inhibitor; 1 µM, 20 min): 61%
CN(C)CCOc1ccc(-c2nc(-c3ccncc3)c(-c3ccc4c(c3)CC/C4=N\O)[nH]2)cc1 — activity vs control (PKN1; enzyme activity, inhibitor; 1 µM): 95%
O=C(Nc1ccc(C(F)(F)F)cc1)c1cc2ccccc2cc1O — inhibition (MAOB; enzyme activity, inhibitor; 1 µM, 20 min): 67%
C=CCn1c(=O)c2cnc(Nc3ccc(N4CCN(C)CC4)cc3)nc2n1-c1cccc(C(C)(C)O)n1 — activity vs control (PKN1; enzyme activity, inhibitor; 1 µM): 60%
CCOc1ccc(C(=O)Nc2ccc(Br)cc2)cc1OCC — inhibition (MAOB; enzyme activity, inhibitor; 1 µM, 20 min): 13%
O=C(c1ccc(Cl)cc1)N(Cc1ccccc1)C1CCCCC1 — inhibition (Endothelin receptor type B (EDNRB, Homo sapiens, UniProt P24530); cell-free assay; 10 µM): 3.4%
